High-throughput results as filed in PubChem.
hK5 inh = blocks human kallikrein 5 protease activity; recombinant hK5, fluorogenic AMC substrate cleavage; inhibition, % at 5 µM; 0.59% of 210,000 active;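 active = inhibition of 40% or more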;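 also: 0% = enzyme controls without compound and 100% = no-enzyme blanks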
Furin inh = inhibitors of human furin; AID 463115; inhibition, % at 20 µM or 30 µM; purified furin, fluorogenic substrate cleavage; 0.061% of 220,000 active; P09958; in the data active = inhibition above about 25%
FXIa inh = blocks human coagulation factor XIa protease activity; purified FXIa, Boc-Glu-Ala-Arg-AMC fluorogenic substrate; inhibition, % at 5 µM; 0.14% of 220,000 active;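 active = inhibition of at least 40%; inactive = inhibition below 40%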;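 also: fluorescence of freed AMC excited at 355 nm; 0% = enzyme without compound and 100% = no enzyme blank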
Calpain2 inh = blocks pig calpain II enzyme activity; 0.37% of 220,000 active; inhibition, % at 16 µM; purified calpain II, fluorogenic peptide substrate, 30 min;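 active = inhibition above about 50%, limit read from the data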
FXIIa inh = blocks human coagulation factor XIIa protease activity. P00748. purified FXIIa, Boc-QGR-AMC fluorogenic substrate, 2 h. inhibition, % at 5 µM. 0.3% of 220,000 active. AID 800; in the data active = inhibition above about 40%;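 also: 0% = enzyme with no compound and 100% = blank without enzyme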
Target sequence (P00748 20-372 limits assumed): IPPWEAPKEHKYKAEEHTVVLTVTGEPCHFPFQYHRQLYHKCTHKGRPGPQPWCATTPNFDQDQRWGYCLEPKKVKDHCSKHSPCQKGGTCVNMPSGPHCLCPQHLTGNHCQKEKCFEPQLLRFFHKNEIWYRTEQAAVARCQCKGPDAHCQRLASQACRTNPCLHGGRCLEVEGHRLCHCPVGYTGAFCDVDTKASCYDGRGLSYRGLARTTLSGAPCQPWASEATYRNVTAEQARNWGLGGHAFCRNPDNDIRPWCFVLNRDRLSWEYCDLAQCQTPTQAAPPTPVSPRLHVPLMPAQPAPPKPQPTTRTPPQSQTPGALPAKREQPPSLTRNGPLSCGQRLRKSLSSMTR
Target sequence (P00748 373-615 limits assumed): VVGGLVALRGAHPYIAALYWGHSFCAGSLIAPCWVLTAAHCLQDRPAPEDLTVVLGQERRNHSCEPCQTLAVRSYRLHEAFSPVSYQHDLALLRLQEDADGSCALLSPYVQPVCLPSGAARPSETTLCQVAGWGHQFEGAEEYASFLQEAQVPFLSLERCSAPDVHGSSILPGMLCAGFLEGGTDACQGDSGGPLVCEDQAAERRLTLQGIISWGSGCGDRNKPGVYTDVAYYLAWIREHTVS
Thrombin inh = blocks human thrombin protease activity. P00734. alpha-thrombin, Boc-VPR-AMC fluorogenic substrate cleavage. inhibition, % at 5 µM. 0.26% of 220,000 active. AID 1046;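 active = inhibition at or above 40%; inactive = inhibition below 40%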;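 also: 0% = enzyme with no compound and 100% = wells without enzyme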
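Material: human alpha-thrombin protein. Incubation: reaction at ambient temperature. Technique: fluorescence of released AMC, ex 355 nm, em 460 nm. Control set: no-compound enzyme wells and no-enzyme blanks. Also added: Boc-VPR-AMC substrate, 15 µM final. Buffer or medium: pH 7.5 Tris (50 mM) with NaCl 150 mM, Tween 20 0.05%.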
* = called active by the depositor; i = inactive. This is a sample that favours compounds with a hit; in the whole collection about 1.4% have one here.

SMILES	hK5 inh	Furin inh	FXIa inh	Calpain2 inh	FXIIa inh	Thrombin inh
C/C(=N\OC(=O)NC(C)C)c1sc(-c2ccc(Cl)cc2)nc1C	58.4*	-6.9	7.9	1.4	12.8	19.2
CCCc1nc2n[nH]c(N)c2c2c1CCC2	-4.2	-11.4	35.1	37.7	55.0*	3.3
O=C(Oc1ccc2c(=O)c(Cl)coc2c1)c1ccncc1	-19.9	-0.9	42.5*	i	41.3*	8.2
CC(=O)Nc1ccc(-c2csc(NCc3ccco3)n2)cc1	-5.7	-24.0	10.4	-21.1	14.6	3.0
CCc1cccc(NC(=O)Cc2ccc([N+](=O)[O-])cc2)c1	51.5*	-7.1	40.9*	22.2	23.2	29.3
CSc1ccc(NC(=O)Nc2cccn(Cc3ccccc3)c2=O)cc1	66.1*	-24.1	-4.3	-0.7	3.2	-11.4
CCOC(=O)c1c(C)nc2sc3c(=O)n(-c4ccc(OC)cc4)nnc3c2c1-c1ccc(OC)cc1	44.6*	-17.6	20.4	-30.4	24.4	3.1
COc1ccccc1CNC(=O)c1cn(C)c2ccc(S(=O)(=O)N3CCCC3)cc2c1=O	-5.5	-22.9	-3.7	1.8	6.3	45.2*
O=c1cc(O)c(-c2ccc(Cl)c(Cl)c2)c(Cl)[nH]1	2.0	-31.9	-1.6	-58.8	5.0	-3.5
CC(C)Sc1nsc2nc(=O)c(/C=C3\C=Nc4ccccc43)c(N)n12	-2.5	-18.1	-3.0	-27.9	3.0	-8.6
O=C(NCc1ccco1)C1CC(c2ccccc2C(F)(F)F)=NO1 (centres undefined)	19.2	5.0	71.7*	-16.4	20.5	20.8
CCOC(=O)Cn1c(=NC(=O)CC)sc2c(C)cc(C)cc21	2.5	-3.5	2.7	-25.1	6.5	-11.7
CCOC(=O)c1c(C)nc2sc3c(=O)n(-c4ccc(C(C)=O)cc4)cnc3c2c1-c1ccc(OC)cc1	-24.3	-13.3	-0.1	-109.0	5.0	16.7
O=C(NCc1ccc(F)cc1)c1noc2c1CCCC2	-11.1	-11.5	1.8	-1.4	-0.3	1.4
Cc1ccc(-n2nnnc2SCC(=O)N2CCc3ccccc3C2)cc1	-21.2	-16.9	7.5	39.4	4.7	3.7
CCOC(=O)CSc1nnc(-c2ccco2)n1-c1ccc(C)cc1	45.4*	-30.0	1.3	20.8	1.6	28.5
CCn1cc(C(=O)NCCc2ccccc2)c(=O)c2cc(S(=O)(=O)N3CCCC3)ccc21	-3.8	-10.8	-2.4	22.7	4.1	30.7
COc1cc(C2NC(=O)NC(C)=C2C(=O)Nc2cccc(C)c2C)cc(OC)c1OC (centres undefined)	-12.7	-12.1	0.9	-16.5	9.4	2.2
CCCCCOc1ccc(Cn2ccnc2)cc1[N+](=O)[O-]	-24.1	-15.0	6.2	24.1	9.2	-0.1
O=c1sc2ccccc2n1Cc1ccccc1	-1.7	-15.3	-0.5	14.2	16.1	-1.5
CCc1cccc(C)c1NC(=O)CSc1nnc(-c2cc3cc(Br)ccc3o2)n1CC	-28.7	-28.1	2.1	55.4*	4.7	26.9
O=[N+]([O-])c1cc(C(F)(F)F)ccc1NCCc1c[nH]c2ccc(O)cc12	-3.5	-16.4	-3.1	52.4*	2.7	-8.5
COc1cc(/C=N/Nc2cc(C)nc(NS(=O)(=O)c3ccc(C)cc3)n2)ccc1O	-11.8	-0.2	1.9	-25.1	8.5	-7.2
Cc1cc(C)cc(NC(=S)NCc2cccnc2)c1	-17.8	-19.6	9.6	7.8	9.5	1.9
O=C1C(C2=NC(c3ccccn3)C3C(=O)N(c4ccc(Cl)cc4Cl)C(=O)C23)=C(O)c2ccccc21 (centres undefined)	-1.3	-28.2	0.6	-6.6	11.5	0.1
SMILES	hK5 inh	Furin inh	FXIa inh	Calpain2 inh	FXIIa inh	Thrombin inh
COc1cc(NC(=O)CN(C)S(=O)(=O)c2ccc3c(c2)CCC(=O)N3)cc(OC)c1	48.9*	-17.6	-8.1	-7.7	-0.8	-6.1
S=c1[nH]nc(COc2ccc(Cl)cc2)n1C1CCCCC1	-8.9	-16.0	6.8	32.1	11.8	2.4
C/C(=N\Nc1ccc(C#N)cc1[N+](=O)[O-])c1ccc(O)cc1	-1.3	-8.4	1.6	11.8	5.4	-2.8
Cc1c(C)n(CCC#N)c2ccccc12	-13.6	-2.6	31.8	16.2	42.8*	-9.4
Cc1ccccc1Nc1scc(-c2ccc(Cl)cc2)[n+]1-c1ccccc1C	-2.7	0.0	-2.6	50.5*	2.3	-14.7
Cc1csc2ncnc(N3CCN(C(=O)Nc4ccc(OC(F)(F)F)cc4)CC3)c12	3.3	-12.8	1.9	56.8*	8.0	1.0
C/C(=N/NS(=O)(=O)c1ccc(Br)cc1)c1ccc(NC(=O)c2ccc(C)o2)cc1	-7.9	-1.9	-9.3	-22.8	0.7	-4.6
c1nc(Nc2ccc(N3CCOCC3)cc2)c2ccsc2n1	1.9	-15.5	4.4	8.8	7.5	-2.9
O=C(NCc1ccccc1)c1ccc(Cl)nc1	28.9	-8.3	45.0*	11.4	31.9	24.5
CCNc1nc(SCC(=O)OC)nc(N2CCOCC2)n1	-12.4	-19.0	-16.2	-33.6	3.4	-6.7
CC(C)(C)c1csc(N/N=C/c2cccnc2)n1	-0.4	-23.3	-1.4	51.4*	3.8	-4.8
COc1ccc(-c2cc(C(=O)Nc3ccccc3O)c3ccccc3n2)cc1OC	4.1	-27.4	1.1	-141.5	10.5	-4.3
O=C1C2C3c4ccccc4C(c4ccccc43)C2C(=O)N1/N=C/c1cccc(O)c1 (centres undefined)	41.9*	-18.2	3.6	8.1	24.4	20.4
CCC(C(=O)OCC(=O)Nc1ccc(Cl)c(S(=O)(=O)N(C)C)c1)c1ccccc1 (centres undefined)	-13.7	-4.3	6.7	59.1*	5.4	-6.1
O=C(CSc1ncccn1)N/N=C/c1cccc(OC2CSC2)c1	15.7	-3.3	67.8*	5.6	17.3	7.6
CCC(C(=O)OCC(=O)Nc1ccc(C(N)=O)cc1)c1ccccc1 (centres undefined)	2.7	-4.4	0.8	-14.9	12.8	4.5
COc1ccc(/C=C(\NC(=O)c2ccccc2Cl)C(=O)NCCCC(=O)O)cc1	-7.3	-6.8	-5.9	51.9*	6.2	1.0
O=C(CCN1C(=O)C2C3C=CC(C3)C2C1=O)Nc1c(F)cc(F)cc1Br (centres undefined)	-4.1	-8.7	2.5	-4.6	8.2	-0.1
CCOC(=O)c1[nH]c(C)c(C(=O)Nc2ccc(C)cc2C)c1C	79.7*	-5.4	9.8	13.5	21.4	-1.0
CC1(C)OC(=CC=Nc2ccc(Cl)cc2)OC1(C)C	16.2	2.9	28.4	11.0	44.9*	2.5
C=CCNC(=S)Nc1cccc([N+](=O)[O-])c1	1.0	-19.0	0.3	-5.7	7.4	-2.4
CC1CCCN(C(=O)c2sc3cc([N+](=O)[O-])ccc3c2Cl)C1 (centres undefined)	2.2	-16.7	6.0	68.1*	13.8	4.6
